Assay results from different studies.
Compare with care: the assays were run in different laboratories. ≈ marks a conversion by molar mass, not a printed value.
Organism: Bacillus subtilis

N#CC(=Cc1ccc(Cl)cc1)C1=NC(=O)C(=Cc2cn(-c3ccccc3)nc2-c2ccccc2)S1  inhibition zone (microbial growth, well diffusion; 100000 µg/mL): 22 mm
O=C(O)CN1C(=O)/C(=C/c2c3ccccc3c(-c3ccc(N(c4ccccc4)c4ccccc4)cc3)c3ccccc23)SC1=S  MBC (microbial killing, broth dilution; ATCC6633): > 1000 µg/mL
CCOC(=O)c1c(N)csc1-c1cn(-c2ccccc2)nc1-c1ccc(C)cc1  inhibition zone (microbial growth, well diffusion; 100000 µg/mL): 28 mm
CO[C@H]1O[C@H](COC(c2ccccc2)(c2ccccc2)c2ccccc2)[C@@H](OC(=O)c2ccc(C(C)(C)C)cc2)[C@H](OC(=O)c2ccc(C(C)(C)C)cc2)[C@H]1OC(=O)c1ccc(C(C)(C)C)cc1  MBC (microbial killing, broth dilution): 16 µg/mL (≈ 17.4 µM)
CC[C@H]1OC(=O)[C@H](C)[C@@H](O[C@H]2C[C@@](C)(OC)[C@@H](O)[C@H](C)O2)[C@H](C)[C@@H](O[C@@H]2O[C@H](C)C[C@H](N(C)C)[C@H]2O)[C@](C)(O)C[C@@H](C)/C(=N\OCOCCOC)[C@H](C)[C@@H](O)[C@]1(C)O  inhibition zone (microbial growth, disc diffusion; ATCC6633; 20000 µg/mL, 24 h): 23 mm
O=C1NC(=S)S/C1=C\c1ccc(-c2ccc(N(c3ccccc3)c3ccccc3)cc2)cc1  MBC (microbial killing, broth dilution; ATCC6633): > 1000 µg/mL
O=C(N[C@H](CO)[C@H](O)c1ccc([N+](=O)[O-])cc1)C(Cl)Cl  inhibition zone (microbial growth, disc diffusion; 50 µg/disc): 21 mm
N#CC(=Cc1ccc([N+](=O)[O-])cc1)C1=NC(=O)C(=Cc2cn(-c3ccccc3)nc2-c2ccccc2)S1  inhibition zone (microbial growth, well diffusion; 100000 µg/mL): 23 mm
O=C(O)c1ccc(-n2cc(/C=N/Nc3ccc(Cl)cc3Cl)c(-c3cccc(F)c3)n2)cc1  MIC (microbial growth; ATCC6623): 1.56 µg/mL (≈ 3.32 µM)
CC1(C)S[C@@H]2[C@H](NC(=O)[C@H](N)c3ccccc3)C(=O)N2[C@H]1C(=O)O  inhibition (microbial growth, agar dilution; ATCC6633; 26.93 µM): 100%
O=C(O)CN1C(=O)/C(=C/c2ccc(-c3ccc(N(c4ccccc4)c4ccccc4)cc3)cc2)SC1=S  MBC (microbial killing, broth dilution; ATCC6633): 1.95 µg/mL (≈ 3.73 µM)
CCOC(=O)c1c(N)csc1-c1cn(-c2ccccc2)nc1-c1ccccc1  inhibition zone (microbial growth, well diffusion; 100000 µg/mL): 23 mm
CN(/N=C/c1cn(-c2ccc(C(=O)O)cc2)nc1-c1ccc(F)cc1)c1ccccc1  MIC (microbial growth; ATCC6623): 12.5 µg/mL (≈ 30.2 µM)
O=C(O)CN1C(=O)/C(=C/c2ccc(-c3ccc(N(c4ccccc4)c4ccccc4)cc3)c3ccccc23)NC1=S  MBC (microbial killing, broth dilution; ATCC6633): > 1000 µg/mL
